Data as given in ChEMBL document CHEMBL3616442, “Unconventional Knoevenagel-type indoles: Synthesis and cell-based studies for the identification of pro-apoptotic agents” (Eur J Med Chem, 2015).

Legend:
[1] = system: HCT-116; test: Growth inhibition of human HCT116 cells after 48 hrs by sulforhodamine B assay; format: functional; details: HCT-116, 48 h
Method in brief: (§1)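 NCI 60-cell-line screen. Compounds tested at five 10-fold dilutions from 10^-4 to 10^-8 M. Cells exposed for the last 48 h of a 72 h incubation, growth estimated by sulforhodamine B protein assay. GI50 is the concentration giving 50% growth inhibition. Values beyond the tested range are expressed as greater or lesser than the extreme concentration.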

[2] = system: MT4; test: Antiproliferative activity against human MT4 cells after 96 hrs by MTT assay; format: functional, cell-based; details: MT4, 96 h
Method in brief: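 Exponentially growing MT-4 cells (CD4+ human T-cells carrying integrated HTLV-1 genome), seeded at 1×10^5 cells/mL in RPMI-1640 with 10% FCS and antibiotics. Serial dilutions of compound (DMSO stock 100 mM, diluted in medium), 37 °C, 5% CO₂, 96 h. Viability read by MTT. 50% inhibition versus untreated controls by linear regression. Mean ± SD of three independent determinations.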

[3] = system: MCF7; test: Induction of apoptosis in human MCF7 cells by propidium iodide staining based flow cytometric analysis; format: functional; details: TDE = time-dependent effect
Method in brief: (§2)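 After treatment, cells harvested, fixed in ice-cold 70% ethanol at 4 °C, stained 30 min at 37 °C in the dark with 100 µg/mL propidium iodide plus 10 µg/mL RNase A; 10,000 gated cells analysed at 488 nm with debris excluded; apoptosis followed over time; mean ± S.E.M. of three independent experiments run in triplicate.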

[4] = system: K562; test: Antiproliferative activity against human K562 cells after 3 days incubation by alamar blue method; format: functional
Method in brief: (§3)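 HL-60 and K562 grown in RPMI 1640, MCF-7 in DMEM, each with 10% FCS, penicillin G and streptomycin. Seeded at 4x10⁴ (HL-60, K562) or 2x10⁴ (MCF-7) cells per well with serial compound dilutions, incubated 3 days at 37 °C. Alamar blue added for 3 h at 37 °C in the dark, fluorescence read at ex 544/em 590 nm. IC50 versus untreated controls by linear regression.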

[5] = system: SK-MEL-2; test: Growth inhibition of human SK-MEL-2 cells after 48 hrs by sulforhodamine B assay; format: functional; details: SK-MEL-2, 48 h
[6] = system: K562; test: Induction of apoptosis in human K562 cells by propidium iodide staining based flow cytometric analysis; format: functional; details: TDE = time-dependent effect; method in brief: as §2
[7] = system: DU-145; test: Growth inhibition of human DU145 cells after 48 hrs by sulforhodamine B assay; format: functional; details: DU-145, 48 h; method in brief: as §1
[8] = system: OVCAR-4; test: Growth inhibition of human OVCAR4 cells after 48 hrs by sulforhodamine B assay; format: functional; details: OVCAR-4, 48 h; method in brief: as §1
[9] = Growth inhibition of human HOP92 cells after 48 hrs by sulforhodamine B assay; format: functional; details: HOP-92, 48 h; method in brief: as §1
[10] = system: HL-60; test: Induction of apoptosis in human HL60 cells by propidium iodide staining based flow cytometric analysis; format: functional; details: TDE = time-dependent effect; method in brief: as §2
[11] = system: SK-MEL-28; test: Growth inhibition of human SK-MEL-28 cells after 48 hrs by sulforhodamine B assay; format: functional; details: SK-MEL-28, 48 h
[12] = system: HL-60; test: Antiproliferative activity against human HL60 cells after 3 days incubation by alamar blue method; format: functional; method in brief: as §3
[13] = Growth inhibition of human Hs 578T cells after 48 hrs by sulforhodamine B assay; format: functional; method in brief: as §1
[14] = system: SNB-75; test: Growth inhibition of human SNB75 cells after 48 hrs by sulforhodamine B assay; format: functional; details: SNB-75, 48 h
[15] = Growth inhibition of human RXF393 cells after 48 hrs by sulforhodamine B assay; format: functional; details: RXF 393, 48 h
[16] = Growth inhibition of human RPMI8226 cells after 48 hrs by sulforhodamine B assay; format: functional; details: RPMI-8226, 48 h
[17] = system: KM12; test: Growth inhibition of human KM12 cells after 48 hrs by sulforhodamine B assay; format: functional; details: KM12, 48 h; method in brief: as §1
[18] = system: SK-OV-3; test: Growth inhibition of human SKOV3 cells after 48 hrs by sulforhodamine B assay; format: functional; details: SK-OV-3, 48 h
[19] = system: MCF7; test: Growth inhibition of human MCF7 cells after 48 hrs by sulforhodamine B assay; format: functional; details: MCF7, 48 h; method in brief: as §1
[20] = Growth inhibition of human LOXIMVI cells after 48 hrs by sulforhodamine B assay; format: functional; details: LOX IMVI; method in brief: as §1
[21] = system: MCF7; test: Antiproliferative activity against human MCF7 cells after 3 days incubation by alamar blue method; format: functional; method in brief: as §3
[22] = system: CCRF-CEM; test: Cytotoxicity against human CCRF-CEM cells after 96 hrs by MTT assay; format: functional, cell-based
Method in brief: (§4)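 ATCC cell lines, mycoplasma-free by Hoechst staining. Haematological lines in RPMI-1640, solid-tumour and normal fibroblast lines in their own media, all with 10% FCS and antibiotics, at 37 °C in 5% CO₂. Compounds added as serial dilutions from a 100 mM DMSO stock diluted in medium. Viability by MTT after 96 h at 37 °C. Mean ± SD of three independent determinations.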

[23] = Cytotoxicity against human SKMES1 cells after 96 hrs by MTT assay; format: functional, cell-based; details: SK-MES-1, 96 h; method in brief: as §4
[24] = Cytotoxicity against human CRL7065 cells after 96 hrs by MTT assay; format: cell-based; details: CRL-7065, 96 h; method in brief: as §4
[25] = system: DU-145; test: Cytotoxicity against human DU145 cells after 96 hrs by MTT assay; format: functional, cell-based; details: DU-145, 96 h; method in brief: as §4
[26] = system: SK-MEL-28; test: Cytotoxicity against human SK-MEL-28 cells after 96 hrs by MTT assay; format: functional, cell-based; details: SK-MEL-28, 96 h; method in brief: as §4
[27] = system: WIL2-NS; test: Cytotoxicity against human WIL2-NS cells after 96 hrs by MTT assay; format: functional, cell-based; method in brief: as §4
[28] = system: CCRF-SB; test: Cytotoxicity against human CCRF-SB cells after 96 hrs by MTT assay; format: functional, cell-based; method in brief: as §4
[29] = system: HepG2; test: Cytotoxicity against human HepG2 cells after 96 hrs by MTT assay; format: functional, cell-based; details: HepG2, 96 h; method in brief: as §4
[30] = system: MRC5; test: Cytotoxicity against human MRC5 cells after 96 hrs by MTT assay; format: cell-based; details: MRC5, 96 h; method in brief: as §4
[31] = system: MCF7; test: Cytotoxicity against human MCF7 cells after 96 hrs by MTT assay; format: functional, cell-based; details: MCF7, 96 h; method in brief: as §4

Row | Structure (SMILES) | GI50 [1] | EC50 [2] | GI50 [5] | GI50 [7] | GI50 [8] | GI50 [9] | GI50 [11] | GI50 [13] | GI50 [14] | GI50 [15] | GI50 [16] | GI50 [17] | GI50 [18] | GI50 [19] | GI50 [20] | also measured
1 | CC(=O)/C(=C\c1c(-c2ccccc2)[nH]c2ccccc12)S(C)(=O)=O | 2.9 µM | 0.5 µM | 8.6 µM | 3.5 µM | 3.8 µM | 3.8 µM | 3.3 µM | 1.6 µM | 1.5 µM | 2.6 µM | 3 µM | 2.1 µM | 4.4 µM | 2.7 µM | 3.4 µM | Activity [3]: tde; Activity [4]: Dose-dependent effect; GI50 ([4]; K562, 72 h): 7.71 µM; Activity [6]: tde; Activity [10]: tde; Activity [12]: Dose-dependent effect; GI50 ([12]; HL-60, 72 h): 2.57 µM; Activity [21]: Dose-dependent effect; GI50 ([21]; MCF7, 72 h): > 10 µM
2 | COc1ccc2[nH]c(-c3ccccc3)c(C=C(C#N)C#N)c2c1 | 4.4 µM | 1 µM | 5.9 µM | 6.5 µM | 5.4 µM | 2.4 µM | 4.4 µM | 2.4 µM | 2.8 µM | 9.8 µM | 2.6 µM | 3.5 µM | 4.8 µM | 2.2 µM | 4.9 µM | 
3 | COC(=O)/C(=C\c1c(-c2ccccc2)[nH]c2ccccc12)S(C)(=O)=O | 4.2 µM | 0.4 µM | 11.8 µM | 2.5 µM | 6.2 µM | 6.6 µM | 6 µM | 3.5 µM | 2.3 µM | 7.2 µM | 6.2 µM | 1.5 µM | 12.1 µM | 2.9 µM | 5.1 µM | 
4 | CC(=O)/C(=C\c1c(-c2ccccc2)[nH]c2ccccc12)S(=O)(=O)c1ccccc1 | 0.754 µM | 0.4 µM | 1.4 µM | 3 µM | 3.7 µM | 5.9 µM | 2 µM | 5 µM | 1.7 µM | 1.3 µM | 2.2 µM | 1 µM | 2.9 µM | 0.945 µM | 1.4 µM | 
5 | COc1ccc(-c2[nH]c3ccc(OC)cc3c2/C=C(\C#N)S(=O)(=O)c2ccccc2)cc1 | 0.539 µM | 0.2 µM | 9 µM | 0.875 µM | 2.1 µM | 0.698 µM | 0.787 µM | 0.538 µM | 0.612 µM |  | 1.3 µM | 0.654 µM | 0.901 µM | 0.851 µM | 1.2 µM | EC50 [22]: 0.3 µM; EC50 [23]: > 100 µM; EC50 [24]: > 100 µM; EC50 [25]: 3 µM; EC50 [26]: > 100 µM; EC50 [27]: 0.5 µM; EC50 [28]: 0.3 µM; EC50 [29]: 6.4 µM; EC50 [30]: 22 µM; EC50 [31]: 40 µM
6 | COc1ccc2[nH]c(-c3ccccc3)c(/C=C(\C#N)S(=O)(=O)c3ccccc3)c2c1 | 3.7 µM | 1.3 µM | 3.7 µM | 10.1 µM | 8.3 µM | 6.1 µM | 6.1 µM | 7.6 µM | 5.9 µM |  |  | 3 µM | 7.1 µM | 3.9 µM | 7.4 µM | EC50 [22]: 1.5 µM; EC50 [23]: 12 µM; EC50 [24]: 11 µM; EC50 [25]: 10 µM; EC50 [26]: 10 µM; EC50 [27]: 2.8 µM; EC50 [28]: 1.9 µM; EC50 [29]: 9.6 µM; EC50 [30]: 14 µM; EC50 [31]: 12 µM
7 | CCOC(=O)C(=Cc1c(-c2ccccc2)[nH]c2ccccc12)C(=O)OCC | 4.3 µM | 2.3 µM | 4.7 µM | 9.7 µM | 10.5 µM | 8.8 µM | 7.7 µM | 3.8 µM | 7 µM | 3.7 µM | 0.219 µM | 3.5 µM | 13.6 µM | 4.5 µM | 5.6 µM | 
8 | N#C/C(=C\c1c(-c2ccccc2)[nH]c2ccccc12)S(=O)(=O)c1ccccc1 | 2 µM | 0.4 µM | 12.7 µM | 2.9 µM | 5.5 µM | 10.3 µM | 8.3 µM | 23.6 µM | 1.7 µM | 3.6 µM | 0.714 µM | 0.652 µM | 6.8 µM | 2.2 µM | 4.6 µM | 
9 | N#CC(C#N)=Cc1c(-c2ccccc2)[nH]c2ccccc12 | 2.3 µM | 0.4 µM | 27.6 µM | 3.3 µM | 5.2 µM | 7.7 µM | 5.1 µM | 2.3 µM | 2 µM | 3.3 µM | 0.582 µM | 0.684 µM | 6 µM | 1.1 µM | 3.3 µM | 
